An excerpt weighted towards active compounds, which were near 2.6% of everything screened.
V1R ag counter: activates human V1a receptor in oxytocin agonist counter-screen | actives 0.25% (n = 320,000) | AID 2797 | activation, % at 3 µM | CHO-V1R cells, Fluo-8 calcium fluorescence, agonist mode; 0% DMSO, 100% 3 nM vasopressin;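 active means activation above the mean activation of all tested compounds plus 3 SD, per screening run, cut at about 20% in these data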;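 further: signal is peak over basal fluorescence ratio across a 100 second FLIPR read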
CHO parental Ca: signal in parental CHO cells, OX1R antagonist counter-screen; parental CHO-K1, ATP-induced calcium, Fluo-8 fluorescence; inhibition, % at 5.6 µM; actives 0.63% (n = 330,000);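 active means inhibition above that plate's mean sample inhibition plus 3 SD, cut at about 26% in these data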;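 further: 0% = ATP-challenged DMSO wells and 100% = DMSO wells without ATP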
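Material – parental CHO cells · Reagent – ATP stimulus · Compound – single nominal dose of 5.6 µM per compound · Detection – Fluo-8 fluorescence · Read-out basis – percent inhibition of calcium signal · Controls – ATP-challenged DMSO wells low, unchallenged DMSO wells high · Repeats – no replicates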
OX1R antag-1: blocks the human orexin 1 receptor; O43613; OX1R-expressing cells, FRET antagonist read-out; inhibition, % at 6.6 µM; actives 1.8% (n = 330,000); in the data active means inhibition mostly above about 38%, no sharp cut-off; inactive means mostly below about 40%;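 further: 0% = agonist challenge alone and 100% = reference antagonist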
OXTR potentiator: potentiates the human oxytocin receptor response; P30559; CHO-OTR cells, Fluo-8 calcium fluorescence, potentiator mode; 0% = oxytocin EC15, 100% = EC100; activation, % at 3 µM; actives 0.061% (n = 320,000); AID 2445;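 active means activation above that plate's cutoff, the mean activation of tested compounds plus 3 SD, cut at about 6.6% in these data, passing the limit was not always enough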;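 further: 100% uses oxytocin at 75 nM as the full agonist control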
Target sequence (P30559 whole entry, looked up): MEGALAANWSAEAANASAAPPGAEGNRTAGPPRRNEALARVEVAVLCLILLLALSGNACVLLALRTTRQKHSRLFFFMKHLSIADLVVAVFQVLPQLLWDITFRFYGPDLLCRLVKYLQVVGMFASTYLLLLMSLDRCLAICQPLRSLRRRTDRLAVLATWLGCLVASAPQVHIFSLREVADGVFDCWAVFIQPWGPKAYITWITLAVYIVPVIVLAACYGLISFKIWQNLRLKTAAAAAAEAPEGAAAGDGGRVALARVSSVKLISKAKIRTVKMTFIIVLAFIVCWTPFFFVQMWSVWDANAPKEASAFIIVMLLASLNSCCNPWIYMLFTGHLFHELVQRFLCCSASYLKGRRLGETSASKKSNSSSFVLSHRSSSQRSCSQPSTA
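test system = CHO-OTR cells, human receptor | compound = single-point 3.0 µM | schedule = 6 min compound pre-incubation at room temperature, 100 s kinetic read | signal = Fluo-8 no-wash calcium dye fluorescence, excitation 470-495 nm, emission 515-575 nm | repeats = single well per compound, singlicate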
OX1R antag-2: human HCRTR1 antagonism; inhibition, % at 5 µM; O43613; CHO/OX1R cells, Fluo-8 calcium fluorescence, orexin A; actives 0.43% (n = 330,000); AID 434989;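 active means inhibition above its plate's threshold, mean inhibition of all tested compounds on the plate plus 3 SD, cut at about 37% in these data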;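 further: 0% = orexin A challenge wells and 100% = SB-334867-A antagonist wells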
OXTR agonist: agonists of human oxytocin receptor; actives 0.32% (n = 320,000); AID 2435; activation, % at 3 µM; P30559; CHO-OTR cells, Fluo-8 calcium fluorescence; normalized: DMSO 0%, oxytocin 100%;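 active means activation above the mean of all tested compounds plus 3 SD, cutoff set per screening run, cut at about 20% in these data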;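 further: peak over basal fluorescence ratio from a 100 s FLIPR kinetic read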
Starred values were filed as active, the others as inactive; / = no result shown.

SMILES	V1R ag counter	CHO parental Ca	OX1R antag-1	OXTR potentiator	OX1R antag-2	OXTR agonist
CCN(CC)c1ccc(Nc2nc(N3CCOCC3)c3ccccc3n2)cc1	2	5	42*	-6	4	0
Cc1cc(C)cc(NC(=O)CSc2nc(N)c(NC(=O)c3cccs3)c(=O)[nH]2)c1	0	-2	5	-5	-19	-1
CSCCC(Nc1ncnc2ccc(Br)cc12)C(=O)O (centres undefined)	1	4	-12	-5	4	1
CCOc1ccc(NC(=O)Nc2ccc3nsnc3c2)cc1	10	2	18	-16	1	10
Cc1ccsc1C1C=C(c2cccc(Br)c2)Nc2ncnn21 (centres undefined)	10	-15	51	-18	45*	10
CC(=O)c1cccc(OCc2cc(C(=O)N3C[C@@H](C)O[C@@H](C)C3)no2)c1	1	-15	3	0	-12	1
Cc1ccc(S(=O)(=O)N2CCOCC2)cc1C(=O)OCC(=O)NC1CC1	1	-22	-5	-3	21	2
CCC1CCCCN1S(=O)(=O)c1ccc(NC(=O)c2ccncc2)cc1 (centres undefined)	13	42*	27	-18	20	12
COc1ccc(NC(=O)CSCC(=O)Nc2ccccc2N2CCCC2)cc1	-1	-12	19	-9	-26	-3
Cc1ccc2nc3c(cc(C(=O)NC4CCCC4)c(=N)n3C3CCCCC3)c(=O)n2c1	1	-9	21	-3	0	0
O=C(COC(=O)c1ccc2c(c1[N+](=O)[O-])C(=O)c1ccccc1C2=O)NC1CC1	0	21	74*	-9	9	1
O=C(N/N=C/c1c(O)ccc2ccccc12)c1ccc[n+](CCO)c1	1	0	57*	1	-6	0
Cc1ccc(S(=O)(=O)N(C)CCCC(=O)NC(C)(C)C)cc1	1	-13	20	-2	-17	0
O=C(Nc1ccccc1C(=O)Nc1nnc(C(F)(F)F)s1)c1ccccc1Cl	12	54*	80*	-14	37*	10
CCC(Oc1ccc2c(=O)c(-c3ccccc3OC)coc2c1)C(=O)OCc1ccccc1 (centres undefined)	1	57*	7	-9	-7	2
COc1cc(/C=C2/SC(=O)NC2=O)ccc1OCc1ccccc1	3	-7	54*	-9	-19	-1
CCOC(=O)c1c(S(=O)(=O)NCC(=O)NCc2ccccc2Cl)c(C)n(C)c1C	-1	-18	7	-5	-16	-2
O=C(Nc1nnc(C(F)(F)F)s1)c1ccc(Br)s1	9	26*	49*	-8	7	19
CCOc1ccccc1N1CCN(C(=O)c2cc(S(=O)(=O)N(C)C)ccc2N2CCCC2)CC1	3	-13	-1	-3	-27	-2
O=c1nc(N2CCCC2)nc(Nc2ccccc2)[nH]1	1	-1	4	-9	-11	1
C=CCn1c(=N)c(C(=O)NCCCOC)cc2c(=O)n3cc(C)ccc3nc21	0	-10	58*	-1	-10	1
CCOC(=O)c1oc2ccccc2c1COC(=O)CNC(=O)c1cccc(C)c1	-1	-12	7	-8	-22	-1
CC(=O)N(C1=C(N)C(=O)c2ccccc2C1=O)c1ccccc1	1	-3	46*	-9	-12	0
Cc1nnc(SCC(=O)NC2CCCCCC2)n1C(C)C	0	-9	21	-10	-1	0
Cc1nn(C)c(C)c1CN(C)S(=O)(=O)c1ccc(F)cc1	8	-1	15	-6	-12	7
O=C(Cn1nc(C(=O)O)c2ccccc2c1=O)Nc1cc(Cl)cc(Cl)c1	3	-7	41*	-13	19	3
COc1cccc(CN(C)C(=O)CNC(=O)c2ccc3c(c2)OCO3)c1OC	2	-6	0	4	-22	0
COc1ccc(NC(=O)c2c(OC)cccc2OC)c(OC)c1	0	-22	46*	3	-34	-1
Fc1ccc(CCNC(=S)Nc2ccc(F)c(Cl)c2)cc1	7	32*	65	-15	30	10

Bioassay records: PubChem, The Scripps Research Institute Molecular Screening Center
